Results collected from several papers.
Lines come from different studies, so protocols differ.
AKT2: RAC-beta serine/threonine-protein kinase (AKT2, Homo sapiens, UniProt P31751)
PDK1: [Pyruvate dehydrogenase (acetyl-transferring)] kinase isozyme 1, mitochondrial (PDK1, Homo sapiens, UniProt Q15118)

target | test | setting | quantity | result | SMILES
AKT2 | binding, competition with immobilised ligand | 1 µM | remaining binding | 100% | C=CC(=O)N1CCC(COCC(=O)N2CCN(c3nc(-c4cnc(N)nc4C(F)F)nc(N4CCOC[C@@H]4C)n3)CC2)CC1
Mitogen-activated protein kinase kinase kinase 19 (MAP3K19, Homo sapiens, UniProt Q56UN5) | cell-free assay, competition with immobilised ligand | 1 µM | inhibition | > 65% | Cc1ncsc1-c1ccc(CNC(=O)[C@@H]2C[C@@H](O)CN2C(=O)[C@@H](NC(=O)CCCCCCCCNC(=O)CN2CCN(C(=O)c3ccc(Nc4nc(C5CC5)cn5c(-c6cn[nH]c6)cnc45)c(F)c3)CC2)C(C)(C)C)cc1
Mast/stem cell growth factor receptor Kit (KIT, Homo sapiens, UniProt P10721) | binding, competition with immobilised ligand | 1 µM | remaining binding | 4.1% | Cc1cc(NC(=O)c2cccc(NC(=O)/C=C/CN(C)C)c2)ccc1Nc1nccc(-c2cccnc2)n1
PDK1 | enzyme activity, inhibitor, ATP luminescence | 10 µM | inhibition | 36.9% | O=C(c1ccccc1)c1ccc(Oc2ccc(C(=O)C(Cl)Cl)cc2[N+](=O)[O-])cc1
Vascular endothelial growth factor receptor 1 (FLT1, Homo sapiens, UniProt P17948) | enzyme activity, inhibitor, radiometric | 1 µM | remaining activity | 95% | CNc1ncc2c(/C=C/C(=O)N3CCC(OC)CC3)nn(Cc3cccc(C(F)(F)F)c3)c2n1
PDK1 | enzyme activity, inhibitor, ATP luminescence | 10 µM | inhibition | 41.8% | O=C(c1ccc(Oc2ccc3cc(Br)ccc3c2Cl)c([N+](=O)[O-])c1)C(Cl)Cl
Casein kinase I isoform gamma-2 (CSNK1G2, Homo sapiens, UniProt P78368) | binding, competition with immobilised ligand | 1 µM | remaining binding | 100% | Cc1cc([C@@H](C)Nc2ccccc2C(=O)O)c2nc(N3CCC(F)(F)CC3)c(C#N)c(=O)n2c1
PDK1 | enzyme activity, inhibitor, ATP luminescence | 10 µM | inhibition | 20.3% | O=C(c1ccc(Oc2ccc3c(c2)OCO3)c([N+](=O)[O-])c1)C(Cl)Cl
AKT2 | enzyme activity, inhibitor | 1 µM | remaining activity | 132% | COc1cc(-c2cncc3c2CN(C)Cc2cc(N4CCNCC4)ccc2-3)cc(OC)c1OC
